Experiments:
A549 = experiment: Growth inhibition of human A549/ATCC cells assessed as growth percentage at 10 uM incubated for 48 hrs by sulforhodamine B assay relative to control; type: functional; conditions: A549, 48 h, read-out: Activity
In short: (§1)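 NCI-60 one-dose screen: cells in RPMI 1640 with 5% FBS and 2 mM L-glutamine, plated at 5,000–40,000 cells/well and preincubated 24 h at 37 °C, 5% CO2. Compound is added from a DMSO stock to a final 10 µM and incubated 48 h. Cells are TCA-fixed and stained with sulforhodamine B, read at 515 nm. Output is % growth versus untreated control, with a time-zero plate.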

SR = experiment: Growth inhibition of human SR cells assessed as growth percentage at 10 uM incubated for 48 hrs by sulforhodamine B assay relative to control; type: functional; conditions: read-out: Activity
In short: (§2)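 NCI-60 single-dose screen. Cells were grown in RPMI 1640 with 5% FBS and 2 mM L-glutamine and plated at 5,000–40,000 cells/well. After an overnight preincubation at 37 °C in 5% CO2, compound was added at a final 10 µM from a DMSO stock, with DMSO/PBS controls. After 48 h, cells were TCA-fixed and stained with 0.4% SRB, and absorbance was read at 515 nm. Growth is given as a percentage of untreated control.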

RPMI-8226 = experiment: Growth inhibition of human RPMI8226 cells assessed as growth percentage at 10 uM incubated for 48 hrs by sulforhodamine B assay relative to control; type: functional; conditions: RPMI-8226, 48 h, read-out: Activity; in short: as §2
HL-60(TB) = experiment: Growth inhibition of human HL-60(TB) cells assessed as growth percentage at 10 uM incubated for 48 hrs by sulforhodamine B assay relative to control; type: functional; conditions: HL-60, 48 h, read-out: Activity
In short: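 NCI-60 single-dose screen. Cells in RPMI 1640 with 5% FBS and 2 mM L-glutamine are plated at 5,000–40,000 cells/well and preincubated overnight at 37 °C, 5% CO2. Compound is added from a DMSO stock at 10 µM final for 48 h. Cells are TCA-fixed (suspension cells 16% final) and stained with SRB. Absorbance is read at 515 nm, and percentage growth is calculated against untreated controls with a time-zero plate.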

HOP-62 = experiment: Growth inhibition of human HOP62 cells assessed as growth percentage at 10 uM incubated for 48 hrs by sulforhodamine B assay relative to control; type: functional; conditions: HOP-62, 48 h, read-out: Activity
In short: (§3)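 NCI-60 one-dose screen. Cells in RPMI 1640 with 5% FBS and 2 mM L-glutamine, seeded at 5,000–40,000 cells/well according to doubling time, and preincubated overnight at 37 °C, 5% CO2. A time-zero plate was TCA-fixed at drug addition. Compound from DMSO stock, final 10 µM, 48 h; DMSO vehicle controls. Fixation with TCA, 10% final (16% for suspension cells). SRB stain, Tris solubilization, A515. Result given as % growth versus untreated cells.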

HCT-15 = experiment: Growth inhibition of human HCT15 cells assessed as growth percentage at 10 uM incubated for 48 hrs by sulforhodamine B assay relative to control; type: functional; conditions: HCT-15, 48 h, read-out: Activity; in short: as §1
UACC-257 = experiment: Growth inhibition of human UACC257 cells assessed as growth percentage at 10 uM incubated for 48 hrs by sulforhodamine B assay relative to control; type: functional; conditions: UACC-257, 48 h, read-out: Activity; in short: as §2
MDA-MB-231 = experiment: Growth inhibition of human MDA-MB-231 cells assessed as growth percentage at 10 uM incubated for 48 hrs by sulforhodamine B assay relative to control; type: functional; conditions: MDA-MB-231, 48 h, read-out: Activity; in short: as §3
[1] = Growth inhibition of human HEK293 cells assessed as cell viability at 0.39 ug incubated for 48 hrs by MTT assay relative to control; type: cell-based; conditions: read-out: Activity
[2] = Growth inhibition of human HEK293 cells assessed as cell viability at 1.56 ug incubated for 48 hrs by MTT assay relative to control; type: cell-based; conditions: read-out: Activity
[3] = Growth inhibition of human HEK293 cells assessed as cell viability at 6.25 ug incubated for 48 hrs by MTT assay relative to control; type: cell-based; conditions: read-out: Activity
[4] = Growth inhibition of human HEK293 cells assessed as cell viability at 25 ug incubated for 48 hrs by MTT assay relative to control; type: cell-based; conditions: read-out: Activity
[5] = Growth inhibition of human HEK293 cells assessed as cell viability at 100 ug incubated for 48 hrs by MTT assay relative to control; type: cell-based; conditions: read-out: Activity
HEK293 = experiment: Growth inhibition of human HEK293 cells assessed as cell viability incubated for 48 hrs by MTT assay; type: cell-based; design: unit not given here
In short: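 HEK 293 normal-cell growth inhibition; measured in triplicate, IC50 reported as mean ± SD.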

[6] = Inhibition of kinesin (unknown origin) assessed as reduction in ATPase activity using microtubule as substrate measured for 5 to mins; design: species or system Homo sapiens

Compound | growth at 10 µM (A549) [%] | growth at 10 µM (SR) [%] | growth at 10 µM (RPMI-8226) [%] | growth at 10 µM (HL-60(TB)) [%] | growth at 10 µM (HOP-62) [%] | growth at 10 µM (HCT-15) [%] | growth at 10 µM (UACC-257) [%] | growth at 10 µM (MDA-MB-231) [%] | viability at 48 h, 0.39 ug [1] [%] | viability at 48 h, 1.56 ug [2] [%] | viability at 48 h, 6.25 ug [3] [%] | viability at 48 h, 25 ug [4] [%] | viability at 48 h, 100 ug [5] [%] | IC50 (HEK293) | IC50 [6] [µM]
CC1=C(C(=O)OC(C)C)C(c2ccc3c(c2)OCO3)NC(=O)N1 (racemic) | 106 | 108 | 101 | 108 | 117 | 99.7 | 104 | 104 | – | – | – | – | – | – | –
CC(=O)C1=C(C)NC(=O)NC1c1ccc2c(c1)OCO2 (racemic) | 103 | 108 | 103 | 98.6 | 103 | 106 | 107 | 102 | – | – | – | – | – | – | –
CC1=C(C(=O)c2ccccc2)C(c2ccc3c(c2)OCO3)NC(=S)N1 (racemic) | 40.3 | 6.28 | 44 | 2.6 | 51.8 | 33.7 | 57.2 | 79.1 | 86.8 | 79.5 | 69.9 | 57.9 | 46 | 62.02 | 10.7
CC1=C(C(=O)OC(C)C)C(c2ccc3c(c2)OCO3)NC(=S)N1 (racemic) | 104 | 103 | 87.7 | 105 | 119 | 100 | 100 | 101 | – | – | – | – | – | – | –
CC(=O)C1=C(C)NC(=S)NC1c1ccc2c(c1)OCO2 (racemic) | 105 | 104 | 105 | 96.4 | 104 | 108 | 102 | 104 | – | – | – | – | – | – | –
O=C1C2=C(NC(=S)NC2c2ccc3c(c2)OCO3)c2ccccc21 (racemic) | 107 | 107 | 103 | 99.7 | 104 | 105 | 102 | 104 | – | – | – | – | – | – | –
CC(=O)N1C(=S)NC(C)=C(C(=O)OCC(C)C)C1c1ccc2c(c1)OCO2 (racemic) | 95.9 | 80 | 54.8 | 98.5 | 91.9 | 93.3 | 99.5 | 88.7 | – | – | – | – | – | – | –
CC1=C(C(=O)OCC(C)C)C(c2ccc3c(c2)OCO3)NC(=O)N1 (racemic) | 109 | 108 | 99.9 | 96 | 114 | 101 | 103 | 106 | – | – | – | – | – | – | –
CC1=C(C(=O)c2ccccc2)C(c2ccc3c(c2)OCO3)NC(=O)N1 (racemic) | 101 | 101 | 100 | 105 | 99.2 | 99.8 | 98 | 102 | – | – | – | – | – | – | –
O=C1NC2=C(C(=O)c3ccccc32)C(c2ccc3c(c2)OCO3)N1 (racemic) | 106 | 110 | 107 | 98.9 | 96.1 | 105 | 100 | 109 | – | – | – | – | – | – | –
COCCOC(=O)C1=C(C)NC(=O)NC1c1ccc2c(c1)OCO2 (racemic) | 101 | 105 | 101 | 99.7 | 108 | 101 | 103 | 98.8 | – | – | – | – | – | – | –
CC1=C(C(=O)OCc2ccccc2)C(c2ccc3c(c2)OCO3)NC(=O)N1 (racemic) | 106 | 104 | 89.1 | 97 | 114 | 98.1 | 103 | 104 | – | – | – | – | – | – | –
CC1(C)CC(=O)C2=C(C1)NC(=O)NC2c1ccc2c(c1)OCO2 (racemic) | 108 | 118 | 110 | 97.6 | 122 | 103 | 102 | 111 | 78 | 71.5 | 60.1 | 50.9 | 43.5 | 33.2 | 3.95
CC(=O)N1C(=S)NC(C)=C(C(=O)OC(C)C)C1c1ccc2c(c1)OCO2 (racemic) | 99.4 | 89.6 | 73.9 | 99.3 | 88.5 | 99.3 | 104 | 88.9 | – | – | – | – | – | – | –
COCCOC(=O)C1=C(C)NC(=S)NC1c1ccc2c(c1)OCO2 (racemic) | 101 | 95.5 | 105 | 92.1 | 98 | 102 | 90.2 | 105 | – | – | – | – | – | – | –
CC1=C(C(=O)OCC(C)C)C(c2ccc3c(c2)OCO3)NC(=S)N1 (racemic) | 99 | 104 | 84 | 101 | 121 | 100 | 95.6 | 118 | – | – | – | – | – | – | –
CC(=O)C1=C(C)Nc2nc3ccccc3n2C1c1ccc2c(c1)OCO2 (racemic) | 99 | 73.8 | 96.4 | 98.4 | 94.7 | 98.2 | 111 | 93.5 | 77.4 | 70.7 | 59 | 48.6 | 36.6 | 19.3 | 14.1
COCCOC(=O)C1=C(C)NC(=S)N(C(C)=O)C1c1ccc2c(c1)OCO2 (racemic) | 99.2 | – | 97.7 | 97.8 | 87.7 | 103 | 95.3 | 97.8 | – | – | – | – | – | – | –
CC1=C(C(=O)OCc2ccccc2)C(c2ccc3c(c2)OCO3)NC(=S)N1 (racemic) | 93.7 | 77.2 | 76.5 | 56.1 | 106 | 96.5 | 96.7 | 105 | – | – | – | – | – | – | –

Source: ChEMBL document CHEMBL4406880, “Design, synthesis, and bioactivity of dihydropyrimidine derivatives as kinesin spindle protein inhibitors” (Bioorg Med Chem, 2019)
